Measured values taken from PMC4829350 (Biochimica et biophysica acta, 2014).
Read-outs that look alike come from different tables or passages of the source. Residues, ends and D or L forms follow the SMILES beside them. *: point of attachment. Cbz = O=C(OCc1ccccc1)*

Assays:
[1] = biological target: T1, T-L active center of the proteasome (mouse) (Mus musculus, UniProt P70195); assay: Peptidolytic assay, T-L activity, mouse liver subcellular fractions; format: biochemical
T1 sequence (P70195 44-277): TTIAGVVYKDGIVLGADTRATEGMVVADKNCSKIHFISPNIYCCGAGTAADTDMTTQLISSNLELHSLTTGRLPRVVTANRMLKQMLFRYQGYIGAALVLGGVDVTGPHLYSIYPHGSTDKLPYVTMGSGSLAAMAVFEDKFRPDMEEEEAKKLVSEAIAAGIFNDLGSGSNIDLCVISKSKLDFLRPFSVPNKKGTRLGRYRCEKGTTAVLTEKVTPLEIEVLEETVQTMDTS
Summary of the method: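 Female mice aged 4–6 months; liver split into cytosolic, microsomal and nuclear fractions. T-L activity was read with a fluorogenic AMC peptide, against an AMC standard curve, as pmol AMC/min/μg protein. Inhibitor classes were titrated: boronate 5nM–10μM, lactone 0.2μM–8μM, aldehyde and vinyl sulfone 10μM–250μM. IC50 was taken as 50% activity loss, from exponential-decay or sigmoidal fits.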

[2] = biological target: T2, ChT-L active center of the proteasome (mouse) (Mus musculus, UniProt O55234); assay: Peptidolytic assay, ChT-L activity, mouse liver subcellular fractions; format: biochemical
T2 sequence (O55234 60-264): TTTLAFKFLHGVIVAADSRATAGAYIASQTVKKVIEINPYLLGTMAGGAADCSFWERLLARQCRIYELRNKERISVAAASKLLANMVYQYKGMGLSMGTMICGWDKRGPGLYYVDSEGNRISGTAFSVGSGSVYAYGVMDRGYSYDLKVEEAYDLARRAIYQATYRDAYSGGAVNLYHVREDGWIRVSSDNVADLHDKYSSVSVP

[3] = biological target: T-L active center of the proteasome (NMR) (Heterocephalus glaber, UniProt A0A0P6JE03); assay: Peptidolytic assay, T-L activity, naked mole-rat liver subcellular fractions; format: biochemical; settings: read-out: T-L IC50 NMR, cytosolic fraction, ± S.E.
[4] = biological target: ChT-L active center of the proteasome (NMR) (Heterocephalus glaber, UniProt G5ASK0); assay: Peptidolytic assay, ChT-L activity, naked mole-rat liver subcellular fractions; format: biochemical
[5] = biological target: human 26S proteasome [h26S] (Homo sapiens, UniProt P20618+P28074); assay: ChT-L activity of purified human 26S proteasome with supernatants or fractions; format: biochemical; settings: 10 nM BZ
[6] = biological target: T3, ProtMS (mouse partially purified proteasome) (Mus musculus, UniProt O55234); format: biochemical
T3 sequence (O55234 60-264): T2 sequence (O55234 60-264)

[7] = system: ProtNMR (naked mole-rat partially purified proteasome); format: biochemical, Heterocephalus glaber
[8] = system: human 26S proteasome [h26S] in SNNMR; format: biochemical; settings: h26S in SNNMR challenged with MG132
Summary of the method: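 Naked mole-rat liver cytosolic lysate or its high-speed supernatant was incubated at 30°C for 1hr with 1mM ATP plus anti-chaperone antibodies (HSP72, HSP40, HSP25, HSP90; 10pg–400pg) or HSP72 inhibitors (25nM–1000nM or 10μM–1000μM). Purified human 26S proteasome was then added, and ChT-L activity was read with Suc-LLVY-AMC ± 20μM MG132.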

[9] = system: naked mole-rat proteasome (ChT-L activity) with HSPs of NMR cytosol/supernatant; format: biochemical, Heterocephalus glaber; settings: for effect on inhibition resistance / sensitivity to inhibition: NMR cytosolic fraction or SNNMR + Prot, 20 μM MG132
Summary of the method: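 HSP antibodies (anti-HSP72, -HSP40, -HSP25 or -HSP90; 10pg to 400pg, serially diluted in PBS/50% glycerol) or small-molecule HSP72 inhibitors (25nM to 1000nM; 10μM to 1000μM) added to NMR cytosolic lysate or 100,000xg supernatant. Incubated 1hr at 30°C with 1mM ATP. Human 26S or partially purified NMR proteasome then added. ChT-L activity read with Suc-LLVY-AMC ± 20μM MG132, as pmol AMC/min/μg protein.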

[10] = ChT-L IC50 Ms, cytosolic fraction, ± S.E.
[11] = sample ProtMS + FT, 20 μM MG132
[12] = sample ProtMS + FT, 50 μM MG132
[13] = sample ProtMS + SN, 20 μM MG132
[14] = sample ProtMS + SN, 50 μM MG132
[15] = sample ProtNMR + FT, 20 μM MG132
[16] = sample ProtNMR + FT, 50 μM MG132
[17] = sample ProtNMR + R, 20 μM MG132
[18] = sample ProtNMR + R, 50 μM MG132
[19] = sample ProtNMR + SN, 20 μM MG132
[20] = sample ProtNMR + SN, 50 μM MG132

For `CC(C)CC(C=CS(C)(=O)=O)NC(=O)[C@H](CC(C)C)NC(=O)[C@H](CC(C)C)NC(=O)CCCCCNC(=O)CCCCCNC(=O)CCCCCNC(=O)CC12CC3CC(CC(C3)C1)C2` (stereo partly drawn) [Adh (VS), adamantane-acetyl-(6-aminohexanoyl)3-(leucinyl)3-vinyl-(methyl)-sulfone], the IC50 ([1]; read-out: T-L IC50 Ms, cytosolic fraction, ± S.E.) was 16.2 ± 1.9 µM, the IC50 ([2]; read-out: ChT-L IC50 Ms, cytosolic fraction, ± S.E.) was 5.56 ± 1.57 µM and the IC50 [3] was 80.6 ± 2.5 µM. The “ChT-L IC50 in naked mole-rat relative to mouse cytosolic extracts” value ([4]; cytosolic extracts) was 22 fold and the IC50 ([4]; read-out: ChT-L IC50 NMR, cytosolic fraction, liver, ± S.E.) was 125 ± 5.6 µM.
In the case of `CC(C)C[C@H](NC(=O)[C@H](Cc1ccccc1)NC(=O)c1cnccn1)B(O)O` [BZ, bortezomib], the “ablation of ChT-L activity of h26S” value ([5]; h26S without fr.23) is reported as 75% and the “reduction of ChT-L activity of h26S” value ([5]; in the presence of fr. 23) is reported as 30%.
With `CC(=O)N[C@@H](CSC(=O)[C@]1([C@@H](O)C(C)C)NC(=O)[C@H](C)[C@@H]1O)C(=O)O` [LC, lactacystin] the IC50 [2, 10] was 0.156 ± 0.005 µM.
For `CC(C)C[C@@H](C=O)NC(=O)[C@H](CC(C)C)NC(=O)[C@H](CC(C)C)NC(=O)OCc1ccccc1` [MG132, N-(benzyl-oxycarbonyl) leucinyl-leucinyl-leucinal] (Cbz-Leu-Leu-Leu-aldehyde), the “ChT-L activity, Mean ± SE” value ([6]; sample ProtMS + FT (flow-through), 10 μM MG132) was 17 ± 0.3 pmol AMC/min/μg protein, the inhibition at 10 µM ([6]; sample ProtMS + FT, 10 μM MG132) was 85.5% and the “ChT-L activity, Mean ± SE” value [6, 11] was 15 ± 3.0 pmol AMC/min/μg protein. For the same compound, the inhibition at 20 µM [6, 11] was 87.2%, the “ChT-L activity, Mean ± SE” value [6, 12] was 3.0 ± 1.9 pmol AMC/min/μg protein and the inhibition at 50 µM [6, 12] was 97.4%. For the same compound, the “ChT-L activity, Mean ± SE” value ([6]; sample ProtMS + R (retentate), 10 μM MG132) was 178 ± 72 ^# pmol AMC/min/μg protein, the inhibition at 10 µM ([6]; sample ProtMS + R, 10 μM MG132) was 36.9% and the “ChT-L activity, Mean ± SE” value ([6]; sample ProtMS + R, 20 μM MG132) was 172 ± 70 ^# pmol AMC/min/μg protein. For the same compound, the inhibition at 20 µM ([6]; sample ProtMS + R, 20 μM MG132) was 39%, the “ChT-L activity, Mean ± SE” value ([6]; sample ProtMS + R, 50 μM MG132) was 89 ± 12 ^# pmol AMC/min/μg protein and the inhibition at 50 µM ([6]; sample ProtMS + R, 50 μM MG132) was 68.4%. The “ChT-L activity, Mean ± SE” value ([6]; sample ProtMS + SN (NMR supernatant), 10 μM MG132) was 126 ± 22 ^# pmol AMC/min/μg protein, the inhibition at 10 µM ([6]; sample ProtMS + SN, 10 μM MG132) was 52.1% and the “ChT-L activity, Mean ± SE” value [6, 13] was 116 ± 20 ^# pmol AMC/min/μg protein. For the same compound, the inhibition at 20 µM [6, 13] was 55.9%, the “ChT-L activity, Mean ± SE” value [6, 14] was 84 ± 34 ^# pmol AMC/min/μg protein and the inhibition at 50 µM [6, 14] was 68.1%. For the same compound, the “ChT-L activity, Mean ± SE” value ([6]; sample ProtMS, 10 μM MG132) was 25 ± 0.1 pmol AMC/min/μg protein, the inhibition at 10 µM ([6]; sample ProtMS, 10 μM MG132) was 87.6% and the “ChT-L activity, Mean ± SE” value ([6]; sample ProtMS, 20 μM MG132) was 17 ± 0.2 pmol AMC/min/μg protein. For the same compound, the inhibition at 20 µM ([6]; sample ProtMS, 20 μM MG132) was 91.5%, the “ChT-L activity, Mean ± SE” value ([6]; sample ProtMS, 50 μM MG132) was 11 ± 0.1 pmol AMC/min/μg protein and the inhibition at 50 µM ([6]; sample ProtMS, 50 μM MG132) was 94.5%. For the same compound, the “ChT-L activity, Mean ± SE” value ([7]; sample ProtNMR + FT (flow-through), 10 μM MG132) was 40 ± 18 pmol AMC/min/μg protein, the “% Inhibition” value ([7]; sample ProtNMR + FT, 10 μM MG132) was 83.1% and the “% Inhibition” value [7, 15] was 88.6%. The “ChT-L activity, Mean ± SE” value [7, 15] was 27 ± 18 pmol AMC/min/μg protein, the “% Inhibition” value [7, 16] was 93.2% and the “ChT-L activity, Mean ± SE” value [7, 16] was 16 ± 13 pmol AMC/min/μg protein. For the same compound, the “ChT-L activity, Mean ± SE” value ([7]; sample ProtNMR + R (retentate), 10 μM MG132) was 542 ± 181 ^# pmol AMC/min/μg protein, the “% Inhibition” value ([7]; sample ProtNMR + R, 10 μM MG132) was 31.0% and the “% Inhibition” value [7, 17] was 39.0%. For the same compound, the “ChT-L activity, Mean ± SE” value [7, 17] was 479 ± 146 ^# pmol AMC/min/μg protein, the “% Inhibition” value [7, 18] was 51.8% and the “ChT-L activity, Mean ± SE” value [7, 18] was 378 ± 104 ^# pmol AMC/min/μg protein. The “ChT-L activity, Mean ± SE” value ([7]; sample ProtNMR + SN (NMR supernatant), 10 μM MG132) was 488 ± 58 ^# pmol AMC/min/μg protein, the “% Inhibition” value ([7]; sample ProtNMR + SN, 10 μM MG132) was 51.7% and the “% Inhibition” value [7, 19] was 50.6%. The “ChT-L activity, Mean ± SE” value [7, 19] was 499 ± 71 ^# pmol AMC/min/μg protein, the “% Inhibition” value [7, 20] was 67.7% and the “ChT-L activity, Mean ± SE” value [7, 20] was 327 ± 104 ^# pmol AMC/min/μg protein. For the same compound, the “% Inhibition” value ([7]; sample ProtNMR, 10 μM MG132) was 86.0%, the “ChT-L activity, Mean ± SE” value ([7]; sample ProtNMR, 10 μM MG132) was 72 ± 13 pmol AMC/min/μg protein and the “% Inhibition” value ([7]; sample ProtNMR, 20 μM MG132) was 91.6%. For the same compound, the “ChT-L activity, Mean ± SE” value ([7]; sample ProtNMR, 20 μM MG132) was 43 ± 0.3 pmol AMC/min/μg protein, the “% Inhibition” value ([7]; sample ProtNMR, 50 μM MG132) was 95.5% and the “ChT-L activity, Mean ± SE” value ([7]; sample ProtNMR, 50 μM MG132) was 23 ± 1.0 pmol AMC/min/μg protein. The IC50 ([1]; T-L IC50 Ms, cytosolic fraction, ± S.E.) was 14.6 ± 4.4 µM, the IC50 ([1]; T-L IC50 Ms, microsomal fraction) was 6.63 µM and the IC50 ([1]; T-L IC50 Ms, nuclear fraction, ± S.E.) was 12.8 ± 4.7 µM. For the same compound, the IC50 [2, 10] was 8.22 ± 2.75 µM, the IC50 ([2]; ChT-L IC50 Ms, microsomal fraction) was 0.99 µM and the IC50 ([2]; ChT-L IC50 Ms, nuclear fraction, ± S.E.) was 4.6 ± 1.62 µM.
For `N#Cc1ccc(COC[C@H]2O[C@@H](n3c(NCc4ccc(Cl)c(Cl)c4)nc4c(N)ncnc43)[C@H](O)[C@@H]2O)cc1` [VER155008], the “effect on inhibition resistance” value [8] was “did not disrupt the inhibition resistance”, the “effect on inhibition resistance / sensitivity to inhibition” value [9] was “did not disrupt the inhibition resistance” and the “effect on proteasome activity associated with SNNMR” value ([9]; titration 25nM to 1000nM) was “had no effect”.
In the case of `NS(=O)(=O)C#Cc1ccccc1` [pifithrin-μ], the “effect on inhibition resistance / sensitivity to inhibition” value [9] is reported as “attenuated resistance to inhibition”.
